In ChEMBL document CHEMBL2010774, “Cytotoxic apigenin derivatives from Chrysopogon aciculatis” (J Nat Prod, 2012):

Key:
Type in all cases: functional, cell-based
MCF7 = test: Cytotoxicity against human MCF7 cells after 48 hrs by alamar blue assay; conditions: MCF7, 48 h
How it was run: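 MCF-7, a human breast cancer cell line.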

CCRF-CEM = test: Cytotoxicity against human CEM cells after 48 hrs by alamar blue assay
How it was run: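 CEM, a human leukemia cell line.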

HT-29 = test: Cytotoxicity against human HT-29 cells after 48 hrs by alamar blue assay; conditions: HT-29, 48 h
How it was run: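 HT-29, a human colon cancer cell line.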

NCI-H460 = test: Cytotoxicity against human NCI-H460 cells after 48 hrs by alamar blue assay; conditions: NCI-H460, 48 h
How it was run: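 H460, a human lung cancer cell line.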

Structure (SMILES)	IC50 (MCF7)	IC50 (CCRF-CEM)	IC50 (HT-29)	IC50 (NCI-H460)
C[C@H]1O[C@@H](c2c(O)cc(O)c3c(=O)cc(-c4ccc(O)cc4)oc23)C[C@H](O)[C@H]1O	75 µM	2.58 µM	10 µM	12 µM
COc1cc(O)c2c(=O)cc(-c3ccc(O[C@@H]4O[C@H](CO)[C@@H](O)[C@H](O)[C@H]4O)cc3)oc2c1[C@H]1C[C@H](O)[C@H](O)[C@@H](C)O1	> 100 µM	> 100 µM	> 100 µM	> 100 µM
COc1cccc2c1C(=O)c1c(O)c3c(c(O)c1C2=O)C[C@@](O)(C(=O)CO)C[C@@H]3O[C@H]1C[C@H](N)[C@H](O)[C@H](C)O1 [DOXORUBICIN]	2.5 µM	–	6.04 µM	–
C[C@H]1O[C@@H](c2c(O)cc(O)c3c(=O)cc(-c4ccc(O)cc4)oc23)C[C@H](O)[C@@H]1O	6.35 µM	4.42 µM	25.3 µM	18.2 µM
COc1cc(O)c2c(=O)cc(-c3ccc(O)cc3)oc2c1[C@H]1CC(=O)[C@H](O)[C@@H](C)O1 [ACICULATINONE]	18.4 µM	13.3 µM	11.6 µM	18.1 µM
COc1cc(O)c2c(=O)cc(-c3ccc(O)cc3)oc2c1[C@H]1C[C@H](O)[C@H](O)[C@@H](C)O1 [ACICULATIN]	3.16 µM	2.65 µM	26 µM	46.9 µM
